# Results from ChEMBL document CHEMBL3120098, “Structure-activity relationship (SAR) optimization of 6-(indol-2-yl)pyridine-3-sulfonamides: identification of potent, selective, and orally bioavailable small molecules targeting hepatitis C (HCV) NS4B” (J Med Chem, 2014).
# Test system: not listed separately
# Test: AUC (0 to 6 hrs) in Sprague-Dawley rat at 10 mg/kg, po
# Type: ADME, organism-based
# Parameters: time < 6 hr, dose 10 mg/kg, route oral
# Details: plasma
row,AUC(0-t) at 6 h,SMILES
1,20.1 µM·h,C[C@H](NS(=O)(=O)c1ccc(-c2c(C#N)c3ccc(OC(F)F)cc3n2-c2ncccn2)nc1)C(F)(F)F
2,3.81 µM·h,C[C@H](NS(=O)(=O)c1ccc(-c2c(C#N)c3cc(F)c(OC(F)F)cc3n2-c2ncccn2)nc1)C(F)(F)F

# Test system: not listed separately
# Test: Toxicity in human HuH7 cells assessed as effect on GAPDH mRNA level
# Type: cell-based, Huh-7
# Details: not given
# In short: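 Run in parallel with replicon assay in Con1 replicon Huh-7 cells (0.5% DMSO, 37 °C); endogenous GAPDH mRNA quantified by TaqMan RT-PCR; highest concentration tested 10000 nM.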
row,SMILES,IC50
1,CCc1cc2c(C#N)c(-c3ccc(S(=O)(=O)N[C@@H](C)C(F)(F)F)cn3)n(C3CCC3)c2cc1OC(F)F,> 10000 nM
2,Cc1cc(F)c2c(C#N)c(-c3ccc(S(=O)(=O)N[C@@H](C)C(F)(F)F)cn3)n(C3CCC3)c2c1,> 10000 nM
3,Cc1ccc(-n2c(-c3ccc(S(=O)(=O)N[C@@H](C)C(F)(F)F)cn3)c(C#N)c3cc(F)c(C)cc32)nc1,> 10000 nM
4,C[C@H](NS(=O)(=O)c1ccc(-c2c(C#N)c3cc(F)c(C4CC4)cc3n2-c2ccccn2)nc1)C(F)(F)F,> 10000 nM
5,CSc1cc2c(cc1F)c(C#N)c(-c1ccc(S(=O)(=O)N[C@@H](C)C(F)(F)F)cn1)n2C1CCC1,> 10000 nM
6,Cc1cc2c(cc1F)c(C#N)c(-c1ccc(S(=O)(=O)N[C@@H](C)C(F)(F)F)cn1)n2-c1ncccc1C,> 10000 nM
7,Cc1cc2c(C#N)c(-c3ccc(S(=O)(=O)N[C@@H](C)C(F)(F)F)cn3)n(C3CCC3)c2cc1OC(F)F,10000 nM
8,C[C@H](NS(=O)(=O)c1ccc(-c2c(C#N)c3cc(F)c(Cl)cc3n2C2CCC2)nc1)C(F)(F)F,> 10000 nM
9,C[C@H](NS(=O)(=O)c1ccc(-c2c(C#N)c3c(F)cc(OC(F)F)cc3n2C2CCC2)nc1)C(F)(F)F,> 10000 nM
10,C[C@H](NS(=O)(=O)c1ccc(-c2c(C#N)c3cc(F)c(C4CC4)cc3n2C2CCC2)nc1)C(F)(F)F,> 10000 nM
11,C[C@H](NS(=O)(=O)c1ccc(-c2c(C#N)c3cc(F)c(O)cc3n2C2CCC2)nc1)C(F)(F)F,> 10000 nM
12,Cc1cnc(-n2c(-c3ccc(S(=O)(=O)N[C@@H](C)C(F)(F)F)cn3)c(C#N)c3cc(F)c(C)cc32)nc1,> 10000 nM
13,C[C@H](NS(=O)(=O)c1ccc(-c2c(C#N)c3ccc(OC(F)F)cc3n2-c2ncccn2)nc1)C(F)(F)F,> 10000 nM
14,Cc1ccc2c(C#N)c(-c3ccc(S(=O)(=O)N[C@@H](C)C(F)(F)F)cn3)n(-c3ncccn3)c2c1,> 10000 nM
15,C[C@H](NS(=O)(=O)c1ccc(-c2c(C#N)c3cc(O)c(OC(F)F)cc3n2C2CCC2)nc1)C(F)(F)F,> 10000 nM
16,C[C@H](NS(=O)(=O)c1ccc(-c2c(C#N)c3cc(F)c(OC(F)F)cc3n2-c2ncccn2)nc1)C(F)(F)F,> 10000 nM
17,COc1cc2c(cc1F)c(C#N)c(-c1ccc(S(=O)(=O)N[C@@H](C)C(F)(F)F)cn1)n2C1CCC1,> 10000 nM

# Test system: Hepatitis C virus
# Test: Antiviral activity against HCV1b Con1 infected in human HuH7 cells assessed as inhibition of viral RNA replication by RT-PCR analysis
# Type: functional, organism-based, Hepacivirus hominis
# Details: isolate Con1, Huh-7
row,EC50,SMILES
1,1400 nM,CCc1cc2c(C#N)c(-c3ccc(S(=O)(=O)N[C@@H](C)C(F)(F)F)cn3)n(C3CCC3)c2cc1OC(F)F
2,> 10000 nM,CCc1cc2c(cc1F)c(C#N)c(-c1ccc(S(N)(=O)=O)cn1)n2-c1ncccn1
3,153 nM,Cc1cc(F)c2c(C#N)c(-c3ccc(S(=O)(=O)N[C@@H](C)C(F)(F)F)cn3)n(C3CCC3)c2c1
4,25 nM,Cc1ccc(-n2c(-c3ccc(S(=O)(=O)N[C@@H](C)C(F)(F)F)cn3)c(C#N)c3cc(F)c(C)cc32)nc1
5,16 nM,C[C@H](NS(=O)(=O)c1ccc(-c2c(C#N)c3cc(F)c(C4CC4)cc3n2-c2ccccn2)nc1)C(F)(F)F
6,35 nM,CSc1cc2c(cc1F)c(C#N)c(-c1ccc(S(=O)(=O)N[C@@H](C)C(F)(F)F)cn1)n2C1CCC1
7,400 nM,Cc1cc2c(cc1F)c(C#N)c(-c1ccc(S(=O)(=O)N[C@@H](C)C(F)(F)F)cn1)n2-c1ncccc1C
8,> 10000 nM,CC(O)c1cc2c(cc1F)c(C#N)c(-c1ccc(S(N)(=O)=O)cn1)n2-c1ncccn1 (centres undefined)
9,108 nM,Cc1cc2c(C#N)c(-c3ccc(S(=O)(=O)N[C@@H](C)C(F)(F)F)cn3)n(C3CCC3)c2cc1OC(F)F
10,460 nM,C[C@H](NS(=O)(=O)c1ccc(-c2c(C#N)c3cc(F)c(Cl)cc3n2C2CCC2)nc1)C(F)(F)F
11,18 nM,C[C@H](NS(=O)(=O)c1ccc(-c2c(C#N)c3c(F)cc(OC(F)F)cc3n2C2CCC2)nc1)C(F)(F)F
12,28 nM,C[C@H](NS(=O)(=O)c1ccc(-c2c(C#N)c3cc(F)c(C4CC4)cc3n2C2CCC2)nc1)C(F)(F)F
13,410 nM,C[C@H](NS(=O)(=O)c1ccc(-c2c(C#N)c3cc(F)c(O)cc3n2C2CCC2)nc1)C(F)(F)F
14,32 nM,Cc1cnc(-n2c(-c3ccc(S(=O)(=O)N[C@@H](C)C(F)(F)F)cn3)c(C#N)c3cc(F)c(C)cc32)nc1
15,7 nM,C[C@H](NS(=O)(=O)c1ccc(-c2c(C#N)c3ccc(OC(F)F)cc3n2-c2ncccn2)nc1)C(F)(F)F
16,3 nM,Cc1ccc2c(C#N)c(-c3ccc(S(=O)(=O)N[C@@H](C)C(F)(F)F)cn3)n(-c3ncccn3)c2c1
17,68 nM,CC(O)c1cc2c(cc1F)c(C#N)c(-c1ccc(S(=O)(=O)N[C@@H](C)C(F)(F)F)cn1)n2-c1ncccn1 (some centres undefined)
18,63 nM,C[C@H](NS(=O)(=O)c1ccc(-c2c(C#N)c3cc(O)c(OC(F)F)cc3n2C2CCC2)nc1)C(F)(F)F
19,16 nM,C[C@H](NS(=O)(=O)c1ccc(-c2c(C#N)c3cc(F)c(OC(F)F)cc3n2-c2ncccn2)nc1)C(F)(F)F
20,74 nM,COc1cc2c(cc1F)c(C#N)c(-c1ccc(S(=O)(=O)N[C@@H](C)C(F)(F)F)cn1)n2C1CCC1
